From ChEMBL document CHEMBL2375270, “Structure-based design, SAR analysis and antitumor activity of PI3K/mTOR dual inhibitors from 4-methylpyridopyrimidinone series” (Bioorg Med Chem Lett, 2013)

System: Plasma
Assay: Drug metabolism in human plasma assessed as formation of 2-((trans)-4-(2-amino-6-(6-methoxypyridin-3-yl)-4-methyl-7-oxopyrido[2,3-d]pyrimidin-8(7H)-yl)cyclohexyloxy)acetic acid at 8 mg, po qd for 21 days by HPLC analysis
Assay type: ADME, organism-based
Details: in vivo, 504 h; call rule not given here
Summary of the method: (§1)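 Human plasma came from patients given 8 mg once daily in a clinical dose-escalation study. Metabolites were profiled from the total ion chromatogram. Peaks were assigned by retention time and molecular ion (m/z) against reference standards and parent drug.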

Drug metabolism	SMILES
Active	COc1ccc(-c2cc3c(C)nc(N)nc3n([C@H]3CC[C@H](OCCO)CC3)c2=O)cn1 [PF-04691502]

System: Plasma
Assay: Drug metabolism in human plasma assessed as formation of glucuronide conjugate at 8 mg, po qd for 21 days by HPLC analysis
Assay type: ADME, organism-based
Details: in vivo, 504 h
Summary of the method: as §1

Drug metabolism	SMILES
Active	COc1ccc(-c2cc3c(C)nc(N)nc3n([C@H]3CC[C@H](OCCO)CC3)c2=O)cn1 [PF-04691502]

System: not listed separately
Assay: Toxicity against nu/nu mouse
Assay type: organism-based
Details: in vivo
Summary of the method: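 Tolerability assessed in mice bearing U87 xenografts during tumour growth inhibition studies. Groups received vehicle or 1, 3 or 10 mg/kg. Plasma free drug levels and AKT phosphorylation were sampled at 1 h and 24 h in the top-dose group.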

SMILES	MTD [mg/kg]
COc1ncc(-c2cc3c(C)nc(N)nc3n([C@H]3CC[C@H](OCO)CC3)c2=O)cc1F	10

System: not listed separately
Assay: Volume of distribution at steady state in rat
Assay type: ADME, organism-based
Details: in vivo, read-out: Vdss

SMILES	Vd [L/kg]
COc1ncc(-c2cc3c(C)nc(N)nc3n([C@H]3CC[C@H](OCO)CC3)c2=O)cc1F	4.08

System: not listed separately
Assay: Permeability across dog RRCK cells
Assay type: ADME, cell-based, Canis lupus familiaris, MDCKII-LE
Details: MDCK, read-out: permeability

Papp [×10⁻⁶ cm/s]	SMILES
30.1	COc1ncc(-c2cc3c(C)nc(N)nc3n([C@H]3CC[C@@H](OCC(N)=O)CC3)c2=O)cn1
9.02	Cc1nc(N)nc2c1cc(-c1cnc3ccccc3c1)c(=O)n2[C@H]1CC[C@H](OCC(N)=O)CC1
19.7	Cc1nc(N)nc2c1cc(-c1cnc3ccccc3c1)c(=O)n2[C@H]1CC[C@H](OCO)CC1
29.8	COc1ncc(-c2cc3c(C)nc(N)nc3n([C@H]3CC[C@H](OCC(N)=O)CC3)c2=O)cn1
0.151	Cc1nc(N)nc2c1cc(-c1cn[nH]c1)c(=O)n2[C@H]1CC[C@@H](OCC(N)=O)CC1
26.2	COc1ncc(-c2cc3c(C)nc(N)nc3n([C@H]3CC[C@@H](OCC(N)=O)CC3)c2=O)cc1F
41.6	Cc1nc(N)nc2c1cc(-c1cnc3ccccc3c1)c(=O)n2[C@H]1CC[C@@H](OCO)CC1
30.3	COc1ccc(-c2cc3c(C)nc(N)nc3n([C@H]3CC[C@@H](OCC(N)=O)CC3)c2=O)cn1
26.2	COc1ncc(-c2cc3c(C)nc(N)nc3n([C@H]3CC[C@H](OCC(N)=O)CC3)c2=O)cc1F
4.58	COc1ccc(-c2cc3c(C)nc(N)nc3n([C@H]3CC[C@H](OCC(N)=O)CC3)c2=O)cn1
12.6	Cc1nc(N)nc2c1cc(-c1cn[nH]c1)c(=O)n2[C@H]1CC[C@@H](OCO)CC1
4.57	Cc1nc(N)nc2c1cc(-c1cnc3ccccc3c1)c(=O)n2[C@H]1CC[C@@H](OCC(N)=O)CC1
23.3	Cc1nc(N)nc2c1cc(-c1cnn(C)c1)c(=O)n2[C@H]1CC[C@@H](OCO)CC1
0.295	COc1ccc(-c2cc3c(C)nc(N)nc3n([C@H]3CC[C@H](OCC(=O)O)CC3)c2=O)cn1
21.3	COc1ncc(-c2cc3c(C)nc(N)nc3n([C@H]3CC[C@H](OCO)CC3)c2=O)cn1

System: not listed separately
Assay: Oral bioavailability in rat
Assay type: ADME, organism-based
Details: in vivo

SMILES	bioavailability [%]
COc1ncc(-c2cc3c(C)nc(N)nc3n([C@H]3CC[C@H](OCO)CC3)c2=O)cc1F	79
